In publication PMC10230191 (RSC Advances, 2023):

Key:
[1] = Cytotoxicity in HepG2.2.15 cells; format: cell-based; details: human
Outline: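 Cells plated at 2 × 10^3 per well, exposed continuously to test compound for 14 days; viable cells counted by CCK-8 relative to no-compound controls to give CC50.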

HBV = experiment: Anti-HBV assay in HBV-producing HepG2 2.2.15 cells; format: cell-based, hepatitis B virus; details: for EC50: Hepatitis B virus, HepG2 2.2.15, 336 h, read-out: EC50 (nM) against HBV
Outline: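 […] cells seeded at 4 × 10^3 per well with a range of test-compound concentrations; medium and compound renewed on days 3 and 7. On day 14, total cellular DNA was extracted and HBV genomes quantified by real-time PCR (95 °C 10 min; 50 cycles of 95 °C 10 s, 60 °C 1 min). Copies were derived from CT against 10-fold HBV plasmid dilutions, compared with no-compound controls, and EC50 was obtained by linear forecast.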

SMILES: N#C[C@]1(CO)/C(=C\F)[C@@H](n2cnc3c(=O)[nH]c(N)nc32)C[C@@H]1O [Compound (E)-6, (1S,3S,5S,E)-3-(2-Amino-6-oxo-1,6-dihydro-9H-purin-9-yl)-2-(fluoromethylene)-5-hydroxy-1-(hydroxymethyl)cyclopentane-1-carbonitrile]
- CC50 at 14 days [1]: 93 µM
- EC50 (HBV): 1.2 ± 0.7 nM

SMILES: N#C[C@]1(CO)/C(=C/F)[C@@H](n2cnc3c(=O)[nH]c(N)nc32)C[C@@H]1O [(Z)-6, (1S,3S,5S,Z)-3-(2-Amino-6-oxo-1,6-dihydro-9H-purin-9-yl)-2-(fluoromethylene)-5-hydroxy-1-(hydroxymethyl)cyclopentane-1-carbonitrile]
- CC50 at 14 days [1]: > 100 µM
- times lower anti-HBV activity compared to compound (E)-6 (HBV; HepG2 2.2.15 cells, relative to (E)-6): ~500 times
- EC50 (HBV): 585 ± 358 nM

SMILES: C=C1[C@H](CO)[C@@H](O)C[C@@H]1n1cnc2c(=O)[nH]c(N)nc21 [Compound 1, entecavir, reference compound]
- CC50 at 14 days [1]: 63 µM
- EC50 (HBV): 2.3 ± 0.6 nM

SMILES: N#C[C@]1(CO)O[C@@H](n2cnc3c(=O)[nH]c(N)nc32)C[C@@H]1O [Compound 2, 4′-cyano-deoxyguanosine, reference compound]
- CC50 at 14 days [1]: 3 ± 0.2 µM
- EC50 (HBV): 0.3 ± 0.1 nM
